Most compounds without a hit are left out; they make up all but 3.4% or so of the library.
PolyA inh: yeast polyadenylation inhibition | S. cerevisiae SKY197-pL101 polyadenylation reporter, beta-gal luminescence; efflux-impaired pdr1/pdr3 knockout yeast; score 100 = 6 SD above DMSO | activity score, % at 12 µM | actives 0.02% (n = 300,000) | AID 1875;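 active = lowest replicate activity score at least 50, where 100 means six control SD above control mean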;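 note: yeast exposed to compound for 9 h at 30 °C; higher score means more reporter readthrough which indicates perturbed polyadenylation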
APOBEC3A inh: human APOBEC3A DNA deaminase inhibition | P31941 | recombinant A3A, FAM/TAMRA ssDNA deamination fluorescence | inhibition, % at 20 µM | actives 0.41% (n = 330,000) | AID 493011;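 active = at least 40% inhibition at 20 µM here, with at most 30% in a related deaminase screen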;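 note: plate controls were A3A with DMSO for no effect and wells lacking A3A enzyme for full effect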
A3G deaminase: inhibitors of human APOBEC3G DNA deaminase; Q9HC16; recombinant A3G, ssDNA deamination FAM/TAMRA fluorescence; inhibition, % at 20 µM; actives 0.28% (n = 330,000); AID 493012;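 active = inhibition of at least 40% at 20 µM, with no more than 30% in the related APOBEC3A deaminase screen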;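 note: plate controls were DMSO wells with A3G for no effect and wells lacking A3G enzyme for full effect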
Target sequence (Q9HC16 whole entry, looked up): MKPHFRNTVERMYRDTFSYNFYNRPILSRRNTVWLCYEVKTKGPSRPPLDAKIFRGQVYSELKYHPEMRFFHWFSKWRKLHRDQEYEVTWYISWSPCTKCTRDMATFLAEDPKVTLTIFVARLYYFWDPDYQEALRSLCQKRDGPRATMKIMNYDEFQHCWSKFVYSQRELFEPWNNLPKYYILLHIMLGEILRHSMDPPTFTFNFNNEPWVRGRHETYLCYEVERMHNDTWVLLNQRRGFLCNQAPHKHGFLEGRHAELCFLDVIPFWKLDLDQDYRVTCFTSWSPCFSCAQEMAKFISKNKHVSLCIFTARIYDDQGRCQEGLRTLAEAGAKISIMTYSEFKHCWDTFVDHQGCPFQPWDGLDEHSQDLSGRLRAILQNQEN
Arr AP2 block: blocks beta-arrestin peptide binding to AP2 adaptin; FITC-arrestin peptide / GST-AP2 beads, flow cytometry; AP2 beta2 appendage carries R879A mutation; inhibition, % at 10 µM; actives 0.31% (n = 340,000); AID 504490;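 active = inhibition above a set limit, near 3 SD of compounds lacking own fluorescence, cut at about 54% in these data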;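 note: plate controls were DMSO wells for no effect and 5 µM unlabelled arrestin peptide for full effect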
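System: GST-tagged AP2 beta2-adaptin appendage (R879A) on 4 µm glutathione beads / Reagent: FITC-arrestin peptide, 50 nM / Detection: HyperCyt-sampled flow cytometry, FL1 channel, ex 488/em 535 nm / Timing: 12 min plus 1 h, RT / Buffer or medium: PBS plus Tween 20 (0.05%) and BSA (0.1%)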
UCH37 inh: blocks the human deubiquitinase UCH37. AID 588478. purified proteasome/UCH37, Ub-AMC cleavage fluorescence. inhibition, % (test concentration not listed). actives 0.33% (n = 330,000);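 active = mean inhibition over replicate wells above about 20%, limit read from the data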;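 note: 0% = compound-free wells with enzyme and 100% = wells lacking proteasome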
Target sequence (Q9Y5K5 whole entry, looked up): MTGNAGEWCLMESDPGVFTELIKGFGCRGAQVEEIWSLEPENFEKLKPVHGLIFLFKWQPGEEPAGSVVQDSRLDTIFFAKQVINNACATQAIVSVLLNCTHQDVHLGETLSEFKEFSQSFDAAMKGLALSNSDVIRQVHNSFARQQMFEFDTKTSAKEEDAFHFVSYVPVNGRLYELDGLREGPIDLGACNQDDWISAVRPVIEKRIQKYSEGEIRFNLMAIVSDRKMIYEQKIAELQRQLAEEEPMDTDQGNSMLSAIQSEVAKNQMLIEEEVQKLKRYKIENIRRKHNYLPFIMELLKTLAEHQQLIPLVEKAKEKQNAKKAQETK
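Material: Human UCH37 enzyme supplied as purified proteasome complex | Schedule: 30 min compound-proteasome preincubation then 25 min substrate reaction, room temperature | Detection: AMC fluorescence from Ub-AMC cleavage, excitation 355 nm, emission 460 nm | Benchmarks: Wells without proteasome as full block, compound-free enzyme plus substrate as uninhibited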
AHR act: activates the human aryl hydrocarbon receptor; actives 2.5% (n = 320,000); activation, % at 5 µM; AHR-responsive luciferase reporter cells, luminescence; P35869; in the data active = activation above about 47%;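 note: 0% = vehicle wells and 100% = reference agonist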
* = called active by the depositor; / = no result shown.

SMILES | PolyA inh | APOBEC3A inh | A3G deaminase | Arr AP2 block | UCH37 inh | AHR act
COc1cc(C=NN(c2ccccc2)c2ccccc2)ccc1O | / | / | / | / | 2 | /
CC1CCCC(C)N1N=C/C=C/c1ccccc1[N+](=O)[O-] (configuration not stated) | / | / | / | / | 3 | /
CCOc1cc(C=NNC(=O)COc2ccc(C)cc2)ccc1OC(=O)c1cccs1 | / | / | / | / | 1 | /
CCOC(=O)NN=Cc1cccnc1 | / | / | / | / | 0 | /
Oc1[nH]c(N=C2N=c3ccccc3=N2)c2ccccc12 | -21 | / | / | -2 | -18 | 58*
COc1ccc(OC)c(C=NNC(=O)c2c(C)nc3cc(C)ccn23)c1 | / | / | / | / | -380 | /
COc1ccc(C(=O)NCCC2=CCCCC2)cc1 | 24 | 4 | -4 | 4 | 2 | -5
Cc1sc(NC(=O)Nc2ccccc2)c(C(N)=O)c1C | -8 | -2 | 33 | 10 | -1 | 53*
CC(=O)c1c(C)oc2c1cc(NS(=O)(=O)c1ccc(C(=O)O)cc1)c1ccccc12 | -14 | -5 | -7 | 8 | 7 | 39
Cc1ccc(F)cc1NCC(=O)Nc1ccc(Br)cc1 | 35 | 5 | -4 | -7 | 1 | 72*
Cc1cc(NN=Cc2ccccc2)nc(N)n1 | / | / | / | / | 6 | /
NS(=O)(=O)c1ccc(C(=O)Nc2ccc(-c3nc4cccnc4s3)cc2)cc1 | -4 | 0 | -5 | 5 | -39 | 57*
Cc1nc2cc3c(cc2c(C)c1C(=O)OC(C)C)OCO3 | -21 | 0 | -4 | 32 | -20 | 64*
O=C(NNC(=O)c1cc2cc3ccccc3nc2s1)c1cccc(Cl)c1 | 22 | 8 | 6 | -1 | -10 | 48*
CCOC(=O)c1cc(-c2ccc(/C=C3/C(=O)NC(=O)C(C#N)=C3C)o2)ccc1Cl | -22 | 0 | 3 | 26 | 22* | -3
Cc1cc(C)c(C#N)c(SCc2nc3ccccc3c(=O)[nH]2)n1 | -15 | 3 | -1 | 3 | -5 | 51*
CCCc1nn(C)c(C(=O)Nc2ccc(C(C)(C)C)cc2)c1Cl | 17 | 2 | 5 | 36 | 1 | 22
Cc1ccc(C(=O)/C=C\C(=O)c2ccc(C)cc2)cc1 | -14 | / | / | 1 | 3 | 0
Brc1ccc(-c2csc(NN=Cc3ccco3)n2)cc1 | / | / | / | / | 1 | /
Cc1ccc(-c2cnc(SCCNC(=O)c3ccco3)[nH]2)cc1 | 4 | 3 | -4 | 1 | 1 | 61*
COc1ccc(C(=O)NN=Cc2c(C)[nH]c(=O)[nH]c2=O)cc1 | / | / | / | / | -11 | /
Brc1cccc(-c2nc(-c3ccncc3)no2)c1 | -12 | -2 | -5 | -5 | 6 | 52*
Cc1ccc(NC(=O)Nc2nc3ccccc3s2)cc1NC(=O)Nc1nc2ccccc2s1 | -5 | -1 | -8 | 27 | 1 | 54*
CN(C)C(=S)N=Nc1[nH]c2ccccc2c1O | -15 | -5 | 0 | / | 18 | 64*
COc1ccc(Cl)cc1NC(=O)NCc1ccc2c(c1)OCO2 | 1 | -2 | -4 | -10 | 2 | 76*
SMILES | PolyA inh | APOBEC3A inh | A3G deaminase | Arr AP2 block | UCH37 inh | AHR act
COc1cc(/C=C(/C#N)c2nc3ccccc3[nH]2)ccc1OC(=O)c1ccco1 | 9 | -4 | -10 | 41 | -42 | 60*
CCOc1[nH]n(-c2ccccc2)c(=O)c1C=NCc1cccnc1 | 9 | 0 | -3 | -5 | 2 | 59*
COC(=O)c1cn(CCOc2ccccc2OC)c2ccccc12 | 6 | -4 | -7 | -2 | 22* | 13
COc1cccc(C=NNC(=O)CNC(=O)c2ccc(S(=O)(=O)N3CCOCC3)cc2)c1OC | / | / | / | / | -2 | /
C/C(C=NNC(=O)Cn1cncn1)=C/c1ccc(C(C)C)cc1 | / | / | / | / | 23* | /
CCOC(=O)Cc1c(C)nc2c(-c3ccc(Cl)cc3)c(C)[nH]n2c1=O | -5 | -6 | 4 | 1 | -17 | 5
CN1CCc2c(sc(/N=C/c3cccs3)c2C(N)=O)C1 | -1 | 1 | -7 | 8 | / | 70*
Nc1nnc2c(n1)CCCC2 | -17 | 0 | -7 | 7 | 21* | 4
CCn1cc(/C=N\NC(=O)c2c[nH]c3ccccc23)c(C)n1 | 21 | 2 | -5 | 20 | / | 20
COc1ccc(Nc2nc(-c3cccnc3)cs2)c(OC)c1 | -9 | -2 | -6 | 37 | 3 | /
CCC(=O)NNc1nc2c(C)cc(C)cc2s1 | -8 | 0 | 1 | 4 | 4 | 62*
CC(=NNC(=O)c1ccc(Cn2cc(Br)cn2)o1)c1cccc(NC(=O)C(C)(C)C)c1 | / | / | / | / | 3 | /
O=C(Nc1cnc2ccccc2c1)c1cccc(-n2cnnn2)c1 | 6 | -2 | -4 | 4 | -26 | 59*
Cc1ccc(N=Nc2c(C)[nH][nH]c2=O)c(C)c1 | -15 | -3 | -4 | -6 | 5 | 48*
Fc1cccc(C=NNc2ccc(Cl)nn2)c1 | / | / | / | / | 1 | /
CCN1CC=C2C(C#N)=C(N)C(C#N)(C#N)C(CCc3ccccc3)C2C1 (configuration not stated) | / | -3 | -5 | 0 | -36 | 47
CCCCn1c(-c2csc(CCC)c2)n[nH]c1=S | 18 | / | / | -1 | -3 | 4
O=C(Nc1ccccc1Cl)Oc1ccc(Cl)cc1Cl | -7 | -1 | 0 | -1 | / | 50*
CC(=NNC(=O)c1cccc(C)c1O)c1ccc(NC(=O)Cc2ccccc2)cc1 | / | / | / | / | 11 | /
Cc1nnc(NC(=O)CSc2ccc3nnc(-c4ccccn4)n3n2)s1 | -2 | 1 | -4 | -10 | -5 | 0
Oc1cccc(C=NNc2nncc(-c3ccccc3)n2)c1 | / | / | / | / | 4 | /
COc1nc(-c2ccccc2)ccc1-c1noc(-c2ccccc2)n1 | -6 | 0 | -2 | -2 | / | 45
CC1CCN(Cc2c(C(=O)NN=Cc3ccc(C(C)(C)C)cc3)nnn2-c2nonc2N)CC1 | / | / | / | / | 2 | /
COc1ccc(N2COC3c4cccc5cccc(c45)C32)cc1 (configuration not stated) | 3 | 1 | 2 | -5 | 3 | 30
Cc1ccc(C(=O)Oc2ccc(C=NNC(N)=O)cc2)cc1 | / | / | / | / | 3 | /
Oc1cccc(/C=C/c2ccc3cccc(O)c3n2)c1 | -5 | 4 | 1 | 3 | 1 | 70*
O=C(O)COc1ccccc1C=NNC(=O)Cc1ccccc1 | / | / | / | / | 2 | /
COc1ccc(OCCn2c(C)c(C=Nn3cnnc3)c3ccccc32)cc1 | / | / | / | / | 5 | /
O=c1[nH]c2ccccc2nc1N1CCOCC1 | 7 | -1 | -5 | -3 | 10 | 5
